Source: ChEMBL document CHEMBL1127799, “Derivatives of a novel cyclopeptolide. 1. Synthesis, antifungal activity, and structure-activity relationships” (1994)

Tests used:
Format in all cases: functional
[1] = tested on: Candida tropicalis; assay: Tested for minimum inhibitory concentration against Candida tropicalis 43 (C.t) at pH of 4.5.
In short: (§1)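 Broth microdilution in malt extract broth, initial pH 4.5 or 6.5, with 1×10^3 CFU per 0.2 mL well of thawed stored cultures. Compound stocks were made in 5% DMSO/0.2% Tween 80 and diluted to final 0.05–100 μg/mL. Plates were incubated 48 h at 30 °C and read macroscopically. MIC was the lowest concentration with no detectable growth. Vehicle-only wells served as controls.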

[2] = tested on: Candida albicans; assay: Tested for minimum inhibitory concentration against Candida albicans 124 (Candida albicans) at pH of 4.5.; in short: as §1
[3] = tested on: Meyerozyma guilliermondii; assay: Tested for minimum inhibitory concentration against Candida guilliermondii 80 (C.g) at pH of 6.5.; in short: as §1
[4] = tested on: Pichia kudriavzevii; assay: Tested for minimum inhibitory concentration against Candida krusei 132 (C.k) at pH of 4.5.; in short: as §1
[5] = tested on: Meyerozyma guilliermondii; assay: Tested for minimum inhibitory concentration against Candida guilliermondii 80 (C.g) at pH of 4.5.; in short: as §1
[6] = tested on: Candida albicans; assay: Tested for minimum inhibitory concentration against Candida albicans 124 (Candida albicans) at pH of 6.5.; in short: as §1
[7] = tested on: Candida tropicalis; assay: Tested for minimum inhibitory concentration against Candida tropicalis 43 (C.t) at pH of 6.5.; in short: as §1
[8] = tested on: Pichia kudriavzevii; assay: Tested for minimum inhibitory concentration against Candida krusei 132 (C.k) at pH of 6.5.; in short: as §1
[9] = tested on: Candida albicans; assay: Tested for minimum inhibitory concentration against Candida albicans 124 at pH of 4.5.; in short: as §1
[10] = tested on: Pichia kudriavzevii; assay: Tested for minimum inhibitory concentration against Candida krusei 132 at pH of 6.5.; in short: as §1
[11] = tested on: Candida albicans; assay: Tested for minimum inhibitory concentration against Candida albicans 124 at pH of 6.5.; in short: as §1
[12] = tested on: Candida tropicalis; assay: Tested for minimum inhibitory concentration against Candida tropicalis 43 at pH of 4.5.; in short: as §1
[13] = tested on: Candida tropicalis; assay: Tested for minimum inhibitory concentration against Candida tropicalis 43 at pH of 6.5.; in short: as §1
[14] = tested on: Pichia kudriavzevii; assay: Tested for minimum inhibitory concentration against Candida krusei 132 at pH of 4.5.; in short: as §1
[15] = tested on: Meyerozyma guilliermondii; assay: Tested for minimum inhibitory concentration against Candida guilliermondii 80 at pH of 6.5.; in short: as §1
[16] = tested on: Meyerozyma guilliermondii; assay: Tested for minimum inhibitory concentration against Candida guilliermondii 80 at pH of 4.5.; in short: as §1
[17] = tested on: Candida albicans; assay: tested for minimum inhibitory concentration against Candida albicans 124 (Candida albicans) at pH of 6.5.; in short: as §1
[18] = tested on: Candida albicans; assay: Tested for minimum inhibitory concentration against Candida albicans 90 (Candida albicans) at pH 6.5.
In short: (§2)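 Broth microdilution in malt extract broth, initial pH 6.5, 1×10^3 CFU per 0.2 mL well, from liquid-nitrogen-stored Sabouraud cultures. Compound from 0.08% stock in 5% DMSO/0.2% Tween 80, final 0.05–100 μg/mL. Visual reading after 48 h at 30 °C. MIC = lowest concentration with no detectable growth. Vehicle-only negative controls.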

[19] = species on record: Rattus norvegicus; assay: Tested for efficacy of compound in experimental vaginal candidosis (rat) after oral treatment at dosage of 2x 300 mg kg e-1
In short: (§3)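 Hormonally conditioned female Wistar rats (~150 g), 10 per group, given intravaginal C. albicans no. 124, 3.5×10^4 CFU in 50 μL Sabouraud's glucose broth. Oral dosing twice, 2 h before and 18 h after infection. Vaginal swabs plated on Sabouraud's glucose agar with streptomycin (0.1 mg/mL), 48 h at 37 °C. Cured when C. albicans not reisolated.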

[20] = tested on: Candida tropicalis; assay: Tested for minimum subinhibitory concentration against Candida tropicalis 43 (C.t) at pH 6.5.
In short: (§4)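 Malt extract broth microdilution, initial pH 6.5, inoculum 1×10^3 CFU per 0.2 mL well. Compound diluted from 0.08% stock (5% DMSO/0.2% Tween 80) to final 0.05–100 μg/mL. Macroscopic reading after 48 h, 30 °C. MSIC = lowest concentration giving visible growth inhibition in at least two of three triplicates. Vehicle-only negative controls.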

[21] = tested on: Candida albicans; assay: Tested for minimum inhibitory concentration against Candida albicans 9 (Candida albicans) at pH 6.5.; in short: as §2
[22] = species on record: Rattus norvegicus; assay: Tested for efficacy of compound in experimental vaginal candidosis (rat) after oral treatment at dosage of 2x 150 mg kg e-1; in short: as §3
[23] = species on record: Mus musculus; assay: Tested for efficacy of compound in experimental systemic candidosis (mouse) after oral treatment at dosage of 8 *100 mg kg e-1
In short: (§5)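 Systemic candidiasis: female NMRI mice (18–20 g), 10 per group, infected by intravenous injection of 10⁶ CFU C. albicans no. 124 via lateral tail vein. Oral dosing twice daily on 4 consecutive days, starting 2 h before inoculation. Efficacy taken as survival rate up to day 9 after infection.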

[24] = tested on: Meyerozyma guilliermondii; assay: Tested for minimum inhibitory concentration against Candida guilliermondii 80 (C.g) at pH 6.5.; in short: as §2
[25] = species on record: Mus musculus; assay: Tested for efficacy of compound in experimental vaginal candidosis (mouse) after oral treatment at dosage of 4 x150 mg kg e-1
In short: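 Vaginal candidiasis in hormonally conditioned female NMRI mice (18–20 g), 10 per group, inoculated intravaginally with 50 μL Sabouraud's glucose broth containing 3.5×10^4 CFU C. albicans no. 124. Dosed four times per gavage, 2 h before and 2, 18 and 24 h after infection. Vaginal swabs plated on Sabouraud's glucose agar with streptomycin (0.1 mg/mL), 48 h at 37 °C. Cure = failed reisolation.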

[26] = tested on: Candida albicans; assay: Tested for minimum inhibitory concentration against Candida albicans 26 (Candida albicans) at pH 6.5.; in short: as §2
[27] = tested on: Candida albicans; assay: Tested for minimum inhibitory concentration against Candida albicans 88 (Candida albicans) at pH 6.5.; in short: as §2
[28] = tested on: Candida albicans; assay: Tested for minimum subinhibitory concentration against Candida albicans 26 (Candida albicans) at pH 6.5.; in short: as §4
[29] = tested on: Pichia kudriavzevii; assay: Tested for minimum subinhibitory concentration against Candida krusei 132 (C.k) at pH 6.5.; in short: as §4
[30] = tested on: Candida albicans; assay: Tested for minimum inhibitory concentration against Candida albicans 4 (Candida albicans) at pH 6.5.; in short: as §2
[31] = tested on: Meyerozyma guilliermondii; assay: Tested for minimum subinhibitory concentration against Candida guilliermondii 80 (C.g) at pH 6.5.; in short: as §4
[32] = tested on: Candida albicans; assay: Tested for minimum subinhibitory concentration against Candida albicans 88 (Candida albicans) at pH 6.5.; in short: as §4
[33] = species on record: Rattus norvegicus; assay: Tested for efficacy of compound in experimental vaginal candidosis (rat) after tropical treatment at dosage of 9x 0.1% drug concentration
In short: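 Female Wistar rats (~150 g, hormonally conditioned, 10 per group) infected intravaginally with 3.5×10^4 CFU C. albicans no. 124 in 50 μL broth. Intravaginal gel, 0.2 mL, from 2 h post-inoculation, twice daily for 4 days (nine applications). Swabs plated one day after last treatment on Sabouraud's glucose agar with streptomycin, 48 h at 37 °C. Cure = no reisolation.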

[34] = tested on: Pichia kudriavzevii; assay: Tested for minimum inhibitory concentration against Candida krusei 132 (C.k) at pH 6.5.; in short: as §2
[35] = tested on: Candida albicans; assay: Tested for minimum subinhibitory concentration against Candida albicans 9 (Candida albicans) at pH 6.5.; in short: as §4
[36] = tested on: Candida albicans; assay: Tested for minimum subinhibitory concentration against Candida albicans 90 (Candida albicans) at pH 6.5.; in short: as §4
[37] = tested on: Candida albicans; assay: Tested for minimum inhibitory concentration against Candida albicans 124 (Candida albicans) at pH 6.5.; in short: as §2
[38] = tested on: Candida albicans; assay: Tested for minimum subinhibitory concentration against Candida albicans 124 (Candida albicans) at pH 6.5.; in short: as §4
[39] = species on record: Mus musculus; assay: Tested for efficacy of compound in experimental systemic candidosis (mouse) after oral treatment at dosage of 8 *200 mg kg e-1; in short: as §5
[40] = tested on: Candida albicans; assay: Tested for minimum inhibitory concentration against Candida albicans 3 (Candida albicans) at pH 6.5.; in short: as §2
[41] = tested on: Candida tropicalis; assay: Tested for minimum inhibitory concentration against Candida tropicalis 43 (C.t) at pH 6.5.; in short: as §2
[42] = tested on: Candida albicans; assay: Tested for minimum subinhibitory concentration against Candida albicans 3 (Candida albicans) at pH 6.5.; in short: as §4
[43] = tested on: Candida albicans; assay: Tested for minimum subinhibitory concentration against Candida albicans 4 (Candida albicans) at pH 6.5.; in short: as §4

CC[C@@H](C)[C@H]1C(=O)NCC(=O)N(C)[C@@H](C(C)C)C(=O)N[C@@H](Cc2ccc(OC)cc2)C(=O)O[C@H](C)C(=O)N2CCCC[C@H]2C(=O)N(C)[C@@H](C(C)C)C(=O)N[C@@H](C(C)C)C(=O)N(C)[C@@H](CCO)C(=O)N(C)[C@@H]([C@@H](C)CC)C(=O)N1C
> 100 µg/mL: MIC [1] | MIC [2] | MIC [3] | MIC [4] | MIC [5] | MIC [6] | MIC [7] | MIC [8]

CC[C@@H](C)[C@H]1C(=O)NCC(=O)N(C)[C@@H](C(C)C)C(=O)N[C@@H](Cc2ccc(OCc3ccc(Cl)cc3)cc2)C(=O)O[C@H](C)C(=O)N2CCCC[C@H]2C(=O)N(C)[C@@H](C(C)C)C(=O)N[C@@H](C(C)C)C(=O)N(C)[C@@H](CC(=O)O)C(=O)N(C)[C@@H]([C@@H](C)CC)C(=O)N1C
100 µg/mL: MIC [2]
> 100 µg/mL: MIC [1] | MIC [3] | MIC [4] | MIC [5] | MIC [6] | MIC [7] | MIC [8]

CC[C@@H](C)[C@H]1C(=O)NCC(=O)N(C)[C@@H](C(C)C)C(=O)N[C@@H](Cc2ccc(OCc3ccccc3)cc2)C(=O)O[C@H](C)C(=O)N2CCCC[C@H]2C(=O)N(C)[C@@H](C(C)C)C(=O)N[C@@H](C(C)C)C(=O)N(C)[C@@H](CC(=O)O)C(=O)N(C)[C@@H]([C@@H](C)CC)C(=O)N1C
> 100 µg/mL: MIC [1] | MIC [3] | MIC [4] | MIC [5] | MIC [6] | MIC [7] | MIC [8]
50 µg/mL: MIC [2]

CC[C@@H](C)[C@H]1C(=O)NCC(=O)N(C)[C@@H](C(C)C)C(=O)N[C@@H](Cc2ccc(OC/C=C(\C)CCC=C(C)C)cc2)C(=O)O[C@H](C)C(=O)N2CCCC[C@H]2C(=O)N(C)[C@@H](C(C)C)C(=O)N[C@@H](C(C)C)C(=O)N(C)[C@@H](CC(=O)O)C(=O)N(C)[C@@H]([C@@H](C)CC)C(=O)N1C
> 100 µg/mL: MIC [9] | MIC [10] | MIC [11] | MIC [12] | MIC [13] | MIC [14] | MIC [15] | MIC [16]

CC[C@@H](C)[C@H]1C(=O)NCC(=O)N(C)[C@@H](C(C)C)C(=O)N[C@@H](Cc2ccc(OC)cc2)C(=O)O[C@H](C)C(=O)N2CCCC[C@H]2C(=O)N(C)[C@@H](C(C)C)C(=O)N[C@@H](C(C)C)C(=O)N(C)[C@@H](CC(=O)N(CC)CC)C(=O)N(C)[C@@H]([C@@H](C)CC)C(=O)N1C
> 100 µg/mL: MIC [1] | MIC [2] | MIC [3] | MIC [4] | MIC [5] | MIC [6] | MIC [7] | MIC [8]

C=CCOC(=O)C[C@H]1C(=O)N(C)[C@@H]([C@@H](C)CC)C(=O)N(C)[C@@H]([C@H](C)CC)C(=O)NCC(=O)N(C)[C@@H](C(C)C)C(=O)N[C@@H](Cc2ccc(OCC=C)cc2)C(=O)O[C@H](C)C(=O)N2CCCC[C@H]2C(=O)N(C)[C@@H](C(C)C)C(=O)N[C@@H](C(C)C)C(=O)N1C
> 100 µg/mL: MIC [17] | MIC [1] | MIC [2] | MIC [3] | MIC [4] | MIC [5] | MIC [7] | MIC [8]

CC(=O)N1CCN(c2ccc(OC[C@H]3CO[C@](Cn4ccnc4)(c4ccc(Cl)cc4Cl)O3)cc2)CC1 [KETOCONAZOLE]
0.78 µg/mL: MSIC [29]
6.25 µg/mL: MSIC [20]
0.19 µg/mL: MSIC [31] | MSIC [38] | MSIC [42]
73%: Efficacy [33]
100 µg/mL: MIC [21] | MIC [40]
100%: Efficacy [19] | Efficacy [22] | Efficacy [23] | Efficacy [25] | Efficacy [39]
0.39 µg/mL: MSIC [36]
<0.05 µg/mL: MSIC [28] | MSIC [32] | MSIC [35] | MSIC [43]
> 100 µg/mL: MIC [18] | MIC [24] | MIC [26] | MIC [27] | MIC [30] | MIC [34] | MIC [37] | MIC [41]
